pIC50: −log10 of the molar value. Where “and” joins values, the source holds several entries; their conditions need not be identical. Equal entries are not always repeated. Entries after “also recorded” stand apart in the source; their conditions may differ.
Experiments:
[1] = Metabolism by rat liver homogenates in the presence of NADPH; assay type: in vitro ADME; conditions: 20 μM, NADPH 1 mM, 60 min, 37 °C
Summary of the method: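 Liver from male Sprague-Dawley rats was homogenised in ice-cold 0.25 M sucrose and spun at 600 × g for 10 min; the supernatant served as homogenate. It was incubated with test compound (20 μM) in phosphate buffer (pH 7.4, 50 mM final) with NADPH (1 mM final) for 60 min at 37 °C. Reactions were stopped with ice-cold MeOH. Products were analysed by reversed-phase C18 HPLC (22–42% acetonitrile gradient, 0.02% acetic acid) with photodiode-array UV detection.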

[2] = Preliminary pharmacokinetic experiments in rats, oral administration; assay type: in vivo, rat; conditions: unpublished data
[3] = Metabolism by rat liver homogenates in medium favoring β-oxidation; assay type: in vitro ADME; conditions: medium containing ATP, CoA, L-carnitine and NAD+
fMLP = assay: Selectivity: calcium mobilization in neutrophils in response to fMLP; assay type: cell-based, human; conditions: compound 10 μM; fMLP 100 nM
Summary of the method: (§1)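 Neutrophils were prepared by dextran sedimentation, Ficoll and hypotonic lysis, loaded with indo-1 AM, and placed in a stirred cuvette at 37 °C in PBS with Ca++ 1.8 mM and Mg++ 1 mM. Fluorescence was read at excitation 331 nm and emission 410 nm. Vehicle or test compound was added at baseline, 5-oxo-ETE (10 nM final) 2 min later, and the second agonist 2 min after that. Digitonin (0.1% final) followed 1 min later for maximal signal.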

PAF = assay: Selectivity: calcium mobilization in neutrophils in response to PAF; assay type: cell-based, human; conditions: compound 10 μM; PAF 10 nM
Summary of the method: as §1

OXE receptor [4] = molecular target: T1, OXE receptor (Homo sapiens, UniProt Q8TDS5); assay: 5-oxo-ETE-induced calcium mobilization in indo-1-loaded neutrophils; assay type: cell-based; conditions: for Effect on 5-oxo-ETE-induced calcium mobilization: compound 10 μM
T1 sequence (Q8TDS5 whole entry): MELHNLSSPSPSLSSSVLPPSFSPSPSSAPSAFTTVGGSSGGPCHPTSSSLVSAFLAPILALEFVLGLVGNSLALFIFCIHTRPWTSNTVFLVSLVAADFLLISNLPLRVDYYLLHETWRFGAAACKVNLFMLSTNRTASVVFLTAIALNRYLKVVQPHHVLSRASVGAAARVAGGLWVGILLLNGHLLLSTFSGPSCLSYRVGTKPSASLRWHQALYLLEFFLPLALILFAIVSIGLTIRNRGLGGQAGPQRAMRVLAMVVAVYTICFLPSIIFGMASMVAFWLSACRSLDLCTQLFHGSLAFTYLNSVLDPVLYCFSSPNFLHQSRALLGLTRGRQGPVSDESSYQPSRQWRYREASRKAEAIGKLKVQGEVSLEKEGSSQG

LTB4 = assay: Selectivity: calcium mobilization in neutrophils in response to LTB4; assay type: cell-based, human; conditions: compound 10 μM; LTB4 10 nM
Summary of the method: as §1

IL-8 = assay: Selectivity: calcium mobilization in neutrophils in response to IL-8; assay type: cell-based, human; conditions: compound 10 μM; IL-8 10 nM
Summary of the method: as §1

OXE receptor [5] = molecular target: T1, OXE receptor; conditions: concentration of 30 μM; cited from earlier work
OXE receptor [6] = conditions: cited from earlier work
OXE receptor [7] = molecular target: T1, OXE receptor; conditions: cited from earlier work
neutrophils = assay: 5-oxo-ETE-induced actin polymerization in neutrophils; assay type: cell-based, human; conditions: 5-oxo-ETE 10 nM
Summary of the method: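 Unfractionated leukocytes came from healthy-donor blood by dextran sedimentation and hypotonic lysis. They were labelled with APC anti-CD49d (30 min, ice) and held at 5.5 × 10^6 cells/ml in PBS with Ca++ 1.8 mM and Mg++ 1 mM. Cells were preincubated 5 min at 37 °C with DMSO vehicle or test compound, then given 5-oxo-ETE (10 nM final) for 20 s. They were fixed in formaldehyde (8.5% final), permeabilised with lysophosphatidylcholine and stained overnight at 4 °C with NBD-phallacidin (0.3 μM final). F-actin was read by flow cytometry.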

eosinophils = assay: 5-oxo-ETE-induced actin polymerization in eosinophils; assay type: cell-based, human; conditions: 5-oxo-ETE 10 nM
[8] = calcium mobilization, 5-oxo-ETE 10 nM

Compound: CCCCCCc1cc2ccc(Cl)cc2n1C(=O)CC(C)CC(=O)O (racemic) [compound 34, 5-(6-Chloro-2-hexyl-indol-1-yl)-3-methyl-5-oxo-pentanoic acid]
- Converted to a more polar product [1]: about 12%
- Extent of metabolism [1]: metabolized to a small extent
- Appearance in the blood [2]: appear rapidly in the blood
- Metabolism under conditions favoring β-oxidation [3]: Negligible metabolism; also recorded: no evidence for the metabolism
- Effect on calcium response to fMLP (fMLP): no effect
- Effect on calcium response to PAF (PAF): no effect
- Effect on 5-oxo-ETE-induced calcium mobilization (OXE receptor [4]; 5-oxo-ETE 10 nM): completely blocked
- Effect on calcium response to LTB4 (LTB4): no effect
- Effect on calcium response to IL-8 (IL-8): no effect

Compound: CCCCCCc1c(C(=O)CC(C)CC(=O)O)c2cc(Cl)ccc2n1C (racemic) [compound 53, 5-(5-Chloro-2-hexyl-1-methyl-1H-indol-3-yl)-3-methyl-5-oxo-pentanoic acid]
- Extent of metabolism [1]: metabolized to an even lesser extent
- Appearance in the blood [2]: appear rapidly in the blood
- Metabolism under conditions favoring β-oxidation [3]: Negligible metabolism; also recorded: no evidence for the metabolism
- Effect on calcium response to fMLP (fMLP): no effect
- Effect on calcium response to PAF (PAF): no effect
- pIC50 (OXE receptor [4]; IC50, inhibition of 5-oxo-ETE-induced calcium mobilization in neutrophils, 5-oxo-ETE 10 nM added 2 min after antagonist): 7.55 and ~7.52
- Further increase in antagonist potency relative to 51 and 52 (OXE receptor [4]; [8]): over 10 fold
- Effect on 5-oxo-ETE-induced calcium mobilization (OXE receptor [4]; 5-oxo-ETE 10 nM): completely blocked
- Effect on calcium response to LTB4 (LTB4): no effect
- Effect on calcium response to IL-8 (IL-8): no effect

Compound: O=C(O)CCCC(=O)n1ccc2ccccc21 [1(5-oxovalerate)indole]
- Antagonist activity (OXE receptor [5]): no detectable activity

Compound: CCCCC/C=C\C/C=C\C/C=C\C=C\[C@@H](O)CCCC(=O)O [5-HETE, 5S-hydroxy-6E,8Z,11Z,14Z-eicosatetraenoic acid]
- Times less potent than 5-oxo-ETE (OXE receptor [6]): 100 times

Compound: CCCCC/C=C\C[C@H](O)/C=C/C=C\C=C\C(=O)CCCC(=O)O [5-oxo-12-HETE, 5-oxo-12S-hydroxy-6E,8Z,10E,14Z-eicosatetraenoic acid]
- Agonist activity (calcium mobilization by the compound itself) (OXE receptor [7]): Neither compound mobilized intracellular calcium; also recorded: not itself affecting intracellular calcium levels

Compound: O=C(O)CCCC(=O)/C=C/C=C\C/C=C\C/C=C\CCCCCO [5-oxo-20-hydroxy-ETE]
- Times less potent than 5-oxo-ETE (OXE receptor [6]): 100 times

Compound: CCCCC/C=C\C[C@H](O)/C=C/C=C/C=C/C(=O)CCCC(=O)O [8-trans-5-oxo-12-HETE]
- Agonist activity (calcium mobilization by the compound itself) (OXE receptor [7]): Neither compound mobilized intracellular calcium

Compound: CCCCC/C=C\CC(=O)/C=C/C=C\C/C=C\CCCC(=O)O [12-oxo-ETE]
- Activation of the OXE receptor (OXE receptor [6]): do not activate the OXE receptor

Compound: CCCCCC(=O)/C=C/C=C\C/C=C\C/C=C\CCCC(=O)O [15-oxo-ETE]
- Activation of the OXE receptor (OXE receptor [6]): do not activate the OXE receptor

Compound: CSc1nc2ccc3nc(NC(=O)C(c4ccccc4)c4ccccc4)sc3c2s1 [Gue1654, 7-(methylthio)-2-[(2,2-diphenylacetyl)amino]benzo[1,2-d:4,3-d′]bisthiazole]
- Times less potent than 53 and 34 in blocking actin polymerization in neutrophils (neutrophils): about 10 times
- Times less potent than 53 and 34 in blocking actin polymerization in eosinophils (eosinophils): about 10 times

Compound: CCCCc1cc2ccccc2n1C(=O)CCCC(=O)O [compound 8]
- Reduction in antagonist potency relative to 10 (OXE receptor [4]; [8]): over 10 fold

Compound: CCCCCc1cc2ccccc2n1C(=O)CCCC(=O)O [compound 9]
- Antagonist potency compared with 10 (OXE receptor [4]; [8]): small decrease in potency

Compound: CCCCCCc1cc2ccccc2n1C(=O)CCCC(=O)O [compound 10]
- Effect on 5-oxo-ETE-induced calcium mobilization (OXE receptor [4]; 5-oxo-ETE 10 nM): completely abolished

Compound: CCCCCCCc1cc2ccccc2n1C(=O)CCCC(=O)O [compound 11]
- Antagonist potency compared with 10 (OXE receptor [4]; [8]): slightly increased potency

Compound: CCCCCCCCc1cc2ccccc2n1C(=O)CCCC(=O)O [compound 12]
- Antagonist potency compared with 10 (OXE receptor [4]; [8]): slightly increased potency

Compound: CCCCCCCCCCCc1cc2ccccc2n1C(=O)CCCC(=O)O [compound 13]
- Antagonist potency compared with 10 (OXE receptor [4]; [8]): slightly increased potency

Compound: CCCC/C=C/c1cc2ccccc2n1C(=O)CCCC(=O)O [compound 14, 5-(2-Hex-1-enyl-indol-1-yl)-5-oxo-pentanoic acid]
- Antagonist potency compared with 10 (OXE receptor [4]; [8]): reduced potency

Compound: CCCCCCCCC/C=C\c1cc2ccccc2n1C(=O)CCCC(=O)O [compound 15, (Z)-5-oxo-5-(2-(undec-1-en-1-yl)-1H-indol-1-yl)pentanoic acid]
- Antagonist potency compared with 13 (OXE receptor [4]; [8]): little effect

Compound: CCCCCCc1cc2ccccc2n1C(=O)CC(C)(C)CC(=O)O [compound 17, 5-(2-hexyl-1H-indol-1-yl)-3,3-dimethyl-5-oxopentanoic acid]
- Reduction in antagonist potency relative to 10 (OXE receptor [4]; [8]): about 10 fold

Compound: CCCCCCc1cc2ccccc2n1C(=O)CC1(CC(=O)O)CC1 [compound 25, 2-(1-(2-(2-hexyl-1H-indol-1-yl)-2-oxoethyl)cyclopropyl)acetic acid]
- Antagonist potency compared with 10 (OXE receptor [4]; [8]): relatively little effect

Compound: CCCCCCc1cc2ccccc2n1C(=O)CC(C)CC(=O)O (stereo not drawn) [compound 27, 5-(2-hexyl-1H-indol-1-yl)-3-methyl-5-oxopentanoic acid]
- Increase in antagonist potency relative to 10 (OXE receptor [4]; [8]): over 10 times

Compound: CCCCCCc1cc2ccccc2n1C(=O)CCC(=O)O [compound 29, 4-(2-Hexyl-indol-1-yl)-4-oxo-butyric acid]
- Antagonist potency compared with 10 (OXE receptor [4]; [8]): nearly eliminated antagonist activity

Compound: CCCCCCc1cc2ccc(Br)cc2n1C(=O)CC(C)CC(=O)O (stereo not drawn) [compound 35, 5-(6-bromo-2-hexyl-1-H-indol-1-yl)-3-methyl-5-oxo-pentanoic acid]
- Increase in antagonist potency relative to 27 (OXE receptor [4]; [8]): approximately 3 fold

Compound: CCCCCCc1cc2ccc(OC)cc2n1C(=O)CC(C)CC(=O)O (stereo not drawn) [compound 36, 5-(2-hexyl-6-methoxy-1-H-indol-1-yl)-3-methyl-5-oxo-pentanoic acid]
- Antagonist potency compared with 27 (OXE receptor [4]; [8]): reduced potency by several fold

Compound: CCCCCCc1cc2cc(Cl)ccc2n1C(=O)CC(C)CC(=O)O (stereo not drawn) [compound 41, 5-(5-chloro-2-hexyl-1-H-indol-1-yl)-3-methyl-5-oxo-pentanoic acid]
- Antagonist potency compared with 27 (OXE receptor [4]; [8]): relatively little effect

Compound: CCCCCCc1cc2cc(Br)ccc2n1C(=O)CC(C)CC(=O)O (stereo not drawn) [compound 42, 5-(5-bromo-2-hexyl-1-H-indol-1-yl)-3-methyl-5-oxo-pentanoic acid]
- Antagonist potency compared with 27 (OXE receptor [4]; [8]): reduced potency by several fold

Compound: CCCCCCc1c(C)c2ccccc2n1C(=O)CC(C)CC(=O)O (stereo not drawn) [compound 47, 5-(2-hexyl-3-methyl-1-H-indol-1-yl)-3-methyl-5-oxo-pentanoic acid]
- Antagonist potency compared with 27 (OXE receptor [4]; [8]): relatively little effect

Compound: CCCCCCc1[nH]c2ccccc2c1C(=O)CCCC(=O)O [compound 48, 5-(2-Hexyl-1H-indol-3-yl)-5-oxo-pentanoic acid]
- Effect on 5-oxo-ETE-induced calcium mobilization (OXE receptor [4]; 5-oxo-ETE 10 nM): modest antagonist effect

Compound: CCCCCCc1c(C(=O)CCCC(=O)O)c2ccccc2n1C [compound 50, 5-(2-hexyl-1-methyl-1-H-indol-3-yl)-5-oxo-pentanoic acid]
- Antagonist potency compared with 48 (OXE receptor [4]; [8]): slightly increased potency

Compound: CCCCCCc1c(C(=O)CCCC(=O)O)c2cc(Cl)ccc2n1C [compound 51, 5-(5-chloro-2-hexyl-1-methyl-1-H-indol-3-yl)-5-oxo-pentanoic acid]
- Antagonist potency compared with 27 (OXE receptor [4]; [8]): less potent than 27
- Increase in antagonist potency relative to 50 (OXE receptor [4]; [8]): about 10 times

Compound: CCCCCCc1c(C(=O)CC(C)CC(=O)O)c2cc(Br)ccc2n1C (stereo not drawn) [compound 54, 5-(5-bromo-2-hexyl-1-methyl-1-H-indol-3-yl)-3-methyl-5-oxo-pentanoic acid]
- Antagonist potency compared with 53 (OXE receptor [4]; [8]): equipotent

Compound: CCCCCCc1c(C(=O)CC(C)CC(=O)O)c2ccc(Cl)cc2n1C (stereo not drawn) [compound 56, 5-(6-chloro-2-hexyl-1-methyl-1-H-indol-3-yl)-3-methyl-5-oxo-pentanoic acid]
- Increase in antagonist potency relative to 52 (OXE receptor [4]; [8]): about 4 fold
